# Results pooled from the literature.
# Compare with care: the assays were run in different laboratories.
# Target: Serine/threonine-protein kinase 17B (STK17B, Homo sapiens, UniProt O94768)
# One construct used (O94768 1-372): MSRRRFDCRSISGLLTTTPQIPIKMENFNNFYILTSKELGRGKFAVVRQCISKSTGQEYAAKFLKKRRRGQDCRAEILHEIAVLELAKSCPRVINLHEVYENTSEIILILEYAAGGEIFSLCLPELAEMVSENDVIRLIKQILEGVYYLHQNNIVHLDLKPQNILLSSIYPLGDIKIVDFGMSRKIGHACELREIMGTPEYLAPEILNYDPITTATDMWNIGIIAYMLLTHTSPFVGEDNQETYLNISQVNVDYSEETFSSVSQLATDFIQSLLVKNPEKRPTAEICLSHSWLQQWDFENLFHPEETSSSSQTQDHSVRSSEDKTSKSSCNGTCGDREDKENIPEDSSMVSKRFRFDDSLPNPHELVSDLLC
Structure (SMILES),assay,conditions,measurement,value
CCN1CCC2(CC1)NC(=O)c1c(c3ccc(Cl)c(Cl)c3n1C)C2C#N (racemic),"thermal stability, DSF",10 µM,ΔTm,1 °C
Cc1nn(CC(F)(F)F)cc1Nc1ncc(Br)c(NCCCNC(=O)C2CCC2)n1,"enzyme activity, inhibitor, radiometric",1 µM,remaining activity,5%
CN1CC(Oc2cnc(C#N)cc2-c2ccn3nc(NC(=O)C4CC4)cc3c2)C1,"enzyme activity, inhibitor",1 µM,inhibition,-4%
Cc1nn(CC(F)(F)F)cc1Nc1nccc(NCc2ccc(S(N)(=O)=O)cc2)n1,"enzyme activity, inhibitor, radiometric",1 µM,remaining activity,92%
COc1cc(Cl)c(C(=O)N[C@@H](CN[C@H]2CC[C@@H](N)CC2)Cc2ccc(C#N)cc2)cc1-c1ccc(CN[C@H](C)c2ccc(C)cc2)o1,"enzyme activity, inhibitor",1 µM,remaining activity,94%
O=C(Nc1cccnn1)N1CC(C/C=C/c2cncc(Oc3ccc(C(F)(F)F)cn3)n2)C1,"cell-free assay, competition with immobilised ligand",1 µM,remaining binding,100%
NS(=O)(=O)c1ccc(CNc2nc(Nc3cccc(NC(=O)N4CCCC4)c3)ncc2Br)cc1,"enzyme activity, inhibitor, radiometric",1 µM,remaining activity,23%
C[C@H](NC(=O)c1cnc2n1[C@](C)(Cc1ccc(C#N)cc1)C(=O)N2c1cc(Cl)c(F)c(Cl)c1)C(=O)NC1(c2ccccn2)CC1,"cell-free assay, competition with immobilised ligand",1 µM,remaining binding,100%
Cc1nn(CC(F)(F)F)cc1Nc1ncc(Br)c(NCCc2cnc[nH]2)n1,"enzyme activity, inhibitor, radiometric",1 µM,remaining activity,12%
O=C(CSc1nc2nccnc2c(=O)n1CCc1ccccc1)Nc1nccs1,"enzyme activity, inhibitor",10 µM,inhibition,11%
Cc1nc(N2CC[C@@H](O)C2)ncc1-c1cc(C(F)(F)F)cc2[nH]ncc12,"cell-free assay, competition with immobilised ligand",1 µM,remaining binding,99%
Nc1ncnc2occ(-c3ccc(NC(=O)Nc4cc(C(F)(F)F)ccc4F)cc3)c12,cell-free assay,20 µM,remaining signal,94%
CS(=O)(=O)Nc1cccc(-c2csc(NC(=O)CSc3nc4nccnc4c(=O)n3CCc3ccccc3)n2)c1,"enzyme activity, inhibitor",10 µM,inhibition,4%
Cc1ccc(C(=O)Nc2ccc(CN3CCN(C)CC3)c(C(F)(F)F)c2)cc1C#Cc1cnc2cccnn12,enzyme activity,23.5 nM,remaining activity,100%
